Experimental data taken from ChEMBL document CHEMBL5724801, “EUbOPEN Chemogenomics Library - Multiplex” (2024).
“And” between values parts separate entries of the source, which are not always exact repeats. Equal values may be shown once.

Tested on: Fibroblast
Assay: Multiplex assay against human fibroblast
Type: toxicity, cell-based
Summary of the method: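 Compound was added to live cells that had been stained at seeding with Hoechst33342, BioTracker Green Microtubule Cytoskeleton Dye, MitoTracker Red and Annexin V Alexa Fluor 680, and imaging followed on a CQ1 microscope at 37°C and 5% CO2. CellPathfinder machine-learning gating divided cells into Hoechst high-intensity objects or normal cells, normal cells into healthy, pyknosed or fragmented nuclei, and pyknosed cells into mitotic or apoptotic. Tubulin, mitochondrial-mass and membrane-permeability phenotypes are per cents of healthy-nucleus cells.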

[1] = 12 h, 1 µM, compound concentration 1 uM
[2] = 12 h, 10 µM, compound concentration 10 uM
[3] = 24 h, 1 µM, compound concentration 1 uM
[4] = 24 h, 10 µM, compound concentration 10 uM
[5] = 48 h, 1 µM, compound concentration 1 uM
[6] = 48 h, 10 µM, compound concentration 10 uM

## O=C1N=C(NCc2cccs2)S/C1=C\c1ccc2ncccc2c1
[1]
  Population Apoptotic (%): 15.79% and 17.07%
  Population Healthy Nuclei (%): 66.3% and 76.85%
  Population Hoechst High Intensity Objects (%): 0%
  Population Membrane Permeable-Phenotype (%): 3.28% and 1.28%
  Population Mitochondria Different-Phenotype (%): 4.92% and 6.41%
  Population Mitotic Cells (%): 84.21% and 82.93%
  Population Normal (%): 100%
  Population Pyknosed Nuclei (%): 20.65% and 20.2%
  Population Tubulin-Different-Phenotype (%): 6.56% and 12.82%
  Total Cell Count: 184 and 203
[2]
  Population Apoptotic (%): 20.69% and 27.27%
  Population Healthy Nuclei (%): 61.15% and 75.14%
  Population Hoechst High Intensity Objects (%): 0%
  Population Membrane Permeable-Phenotype (%): 14.58% and 10.29%
  Population Mitochondria Different-Phenotype (%): 25% and 16.91%
  Population Mitotic Cells (%): 79.31% and 72.73%
  Population Normal (%): 100%
  Population Pyknosed Nuclei (%): 18.47% and 18.23%
  Population Tubulin-Different-Phenotype (%): 34.38% and 55.15%
  Total Cell Count: 157 and 181
[3]
  Population Apoptotic (%): 14.29% and 17.86%
  Population Fragmented Nuclei (%): 10.34% and 5.09%
  Population Healthy Nuclei (%): 72.41% and 81.94%
  Population Hoechst High Intensity Objects (%): 0%
  Population Membrane Permeable-Phenotype (%): 4.08% and 3.39%
  Population Mitochondria Different-Phenotype (%): 5.44% and 3.39%
  Population Mitotic Cells (%): 85.71% and 82.14%
  Population Normal (%): 100%
  Population Pyknosed Nuclei (%): 17.24% and 12.96%
  Population Tubulin-Different-Phenotype (%): 7.48% and 19.77%
  Total Cell Count: 203 and 216
[4]
  Population Apoptotic (%): 19.05% and 33.33%
  Population Fragmented Nuclei (%): 12.93% and 9.6%
  Population Healthy Nuclei (%): 72.79% and 76.84%
  Population Hoechst High Intensity Objects (%): 0%
  Population Membrane Permeable-Phenotype (%): 11.21% and 5.88%
  Population Mitochondria Different-Phenotype (%): 23.36% and 20.59%
  Population Mitotic Cells (%): 80.95% and 66.67%
  Population Normal (%): 100%
  Population Pyknosed Nuclei (%): 14.29% and 13.56%
  Population Tubulin-Different-Phenotype (%): 49.53% and 66.91%
  Total Cell Count: 147 and 177
[5]
  Population Apoptotic (%): 14.81% and 21.05%
  Population Fragmented Nuclei (%): 8.85% and 4.11%
  Population Healthy Nuclei (%): 79.2% and 87.21%
  Population Hoechst High Intensity Objects (%): 0%
  Population Membrane Permeable-Phenotype (%): 1.12% and 4.19%
  Population Mitochondria Different-Phenotype (%): 8.38% and 5.76%
  Population Mitotic Cells (%): 85.19% and 78.95%
  Population Normal (%): 100%
  Population Pyknosed Nuclei (%): 11.95% and 8.68%
  Population Tubulin-Different-Phenotype (%): 6.7% and 19.37%
  Total Cell Count: 226 and 219
[6]
  Population Apoptotic (%): 44.44% and 38.89%
  Population Fragmented Nuclei (%): 18.54% and 16.67%
  Population Healthy Nuclei (%): 75.5% and 74.24%
  Population Hoechst High Intensity Objects (%): 0%
  Population Membrane Permeable-Phenotype (%): 2.63% and 12.24%
  Population Mitochondria Different-Phenotype (%): 33.33% and 14.29%
  Population Mitotic Cells (%): 55.56% and 61.11%
  Population Normal (%): 100%
  Population Pyknosed Nuclei (%): 5.96% and 9.09%
  Population Tubulin-Different-Phenotype (%): 47.37% and 63.95%
  Total Cell Count: 151 and 198

## CN1CCC(C(=O)c2cccc(NC(=O)c3c(F)cc(F)cc3F)n2)CC1
[1]
  Population Apoptotic (%): 28% and 40%
  Population Fragmented Nuclei (%): 16% and 28%
  Population Healthy Nuclei (%): 64% and 53%
  Population Hoechst High Intensity Objects (%): 3% and 2%
  Population Membrane Permeable-Phenotype (%): 1% and 5%
  Population Mitochondria Different-Phenotype (%): 4% and 10%
  Population Mitotic Cells (%): 71% and 60%
  Population Normal (%): 96% and 97%
  Population Pyknosed Nuclei (%): 18%
  Population Tubulin-Different-Phenotype (%): 28% and 43%
  Total Cell Count: 153 and 142
[2]
  Population Apoptotic (%): 32% and 36%
  Population Fragmented Nuclei (%): 12% and 23%
  Population Healthy Nuclei (%): 74% and 54%
  Population Hoechst High Intensity Objects (%): 4%
  Population Membrane Permeable-Phenotype (%): 1% and 6%
  Population Mitochondria Different-Phenotype (%): 7% and 6%
  Population Mitotic Cells (%): 67% and 63%
  Population Normal (%): 95%
  Population Pyknosed Nuclei (%): 13% and 22%
  Population Tubulin-Different-Phenotype (%): 42% and 63%
  Total Cell Count: 266 and 142
[3]
  Population Apoptotic (%): 45% and 40%
  Population Fragmented Nuclei (%): 12% and 34%
  Population Healthy Nuclei (%): 74% and 43%
  Population Hoechst High Intensity Objects (%): 1%
  Population Membrane Permeable-Phenotype (%): 0% and 6%
  Population Mitochondria Different-Phenotype (%): 2% and 10%
  Population Mitotic Cells (%): 55% and 59%
  Population Normal (%): 98%
  Population Pyknosed Nuclei (%): 12% and 21%
  Population Tubulin-Different-Phenotype (%): 21% and 45%
  Total Cell Count: 156 and 148
[4]
  Population Apoptotic (%): 54% and 37%
  Population Fragmented Nuclei (%): 13% and 30%
  Population Healthy Nuclei (%): 71% and 50%
  Population Hoechst High Intensity Objects (%): 3% and 2%
  Population Membrane Permeable-Phenotype (%): 0% and 5%
  Population Mitochondria Different-Phenotype (%): 6% and 8%
  Population Mitotic Cells (%): 45% and 62%
  Population Normal (%): 96% and 97%
  Population Pyknosed Nuclei (%): 14% and 19%
  Population Tubulin-Different-Phenotype (%): 37% and 65%
  Total Cell Count: 258 and 153
[5]
  Population Apoptotic (%): 71% and 56%
  Population Fragmented Nuclei (%): 16% and 42%
  Population Healthy Nuclei (%): 74% and 46%
  Population Hoechst High Intensity Objects (%): 3% and 2%
  Population Membrane Permeable-Phenotype (%): 0% and 5%
  Population Mitochondria Different-Phenotype (%): 1% and 5%
  Population Mitotic Cells (%): 28% and 43%
  Population Normal (%): 96% and 97%
  Population Pyknosed Nuclei (%): 8% and 10%
  Population Tubulin-Different-Phenotype (%): 25% and 67%
  Total Cell Count: 164 and 156
[6]
  Population Apoptotic (%): 71% and 54%
  Population Fragmented Nuclei (%): 17% and 36%
  Population Healthy Nuclei (%): 71% and 55%
  Population Hoechst High Intensity Objects (%): 5% and 3%
  Population Membrane Permeable-Phenotype (%): 0% and 3%
  Population Mitochondria Different-Phenotype (%): 7% and 3%
  Population Mitotic Cells (%): 28% and 45%
  Population Normal (%): 94% and 96%
  Population Pyknosed Nuclei (%): 10% and 7%
  Population Tubulin-Different-Phenotype (%): 40% and 69%
  Total Cell Count: 272 and 152
